Our source for the Ki and EC50 values is PMC3216638 (Regulatory peptides, 2009).

What is called Ki is a measure of affinity in units of concentration, obtained from inhibition or displacement. The EC50 is the midpoint of the concentration-response curve.

Common to all, as to assay type: cell-based, Homo sapiens
In assay [1] the test system is hMC4R/TM2 hMC2R. Kind of assay: […]-NDP-MSH displacement on transfected cells. As to conditions: read-out: THIQ Ki; whole HEK293 cells, MEM with 0.2% BSA, 1 h.
The test system of assay [2] is hMC4R/TM4 hMC2R. Kind of assay: […]-NDP-MSH displacement on transfected cells. The conditions noted are these: read-out: THIQ Ki; whole HEK293 cells, MEM with 0.2% BSA, 1 h.
The test system of assay [3] is hMC4R/TM2 hMC2R. Briefly: cAMP accumulation. As to conditions: read-out: THIQ (EC50 (nM)); HEK293 cells, 1 h, 37°C, 1 mM IBMX; agonist. The essentials:
(§1)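 HEK293 cells stably expressing FLAG-tagged hMC4R chimeras, with one TM swapped for the homologous hMC2R segment, were selected with G418. Cells were incubated in EBSS with test compound (10−10–10−6 M) and 10−3 M IBMX for 1 h at 37°C. The reaction was stopped with ice-cold ethanol and the supernatant dried under nitrogen at 55°C. Duplicate wells, three separate experiments; sigmoid variable-slope fit.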
A general note: Cyclic AMP is a second messenger, typically raised through Gs and lowered through Gi signalling.

The test system of assay [4] is hMC4R/TM5 hMC2R. Briefly: […]-NDP-MSH displacement on transfected cells. The conditions noted are these: read-out: THIQ Ki; whole HEK293 cells, MEM with 0.2% BSA, 1 h.
The subject of assay [5] is hMC4R/TM3 hMC2R. Briefly: cAMP accumulation. The conditions noted are these: read-out: THIQ (EC50 (nM)); HEK293 cells, 1 h, 37°C, 1 mM IBMX; agonist. The essentials: as §1
Assay [6] deals with hMC4R/TM4 hMC2R. Briefly: cAMP accumulation. The conditions noted are these: read-out: THIQ (EC50 (nM)); HEK293 cells, 1 h, 37°C, 1 mM IBMX; agonist. The method in brief:
as §1

The subject of assay [7] is hMC4R/TM6 hMC2R. Kind of assay: […]-NDP-MSH displacement on transfected cells. The conditions noted are these: read-out: THIQ Ki; whole HEK293 cells, MEM with 0.2% BSA, 1 h.
Assay [8] concerns hMC4R/TM5 hMC2R. Briefly: cAMP accumulation. As to conditions: read-out: THIQ (EC50 (nM)); HEK293 cells, 1 h, 37°C, 1 mM IBMX; agonist. The essentials:
as §1

Assay [9] deals with hMC4R/TM6 hMC2R. Kind of assay: cAMP accumulation. The conditions noted are these: read-out: THIQ (EC50 (nM)); HEK293 cells, 1 h, 37°C, 1 mM IBMX; agonist. The method in brief: as §1
For assay [10], the system named is hMC4R/TM3 hMC2R. Briefly: […]-NDP-MSH displacement on transfected cells. The conditions noted are these: read-out: THIQ Ki; whole HEK293 cells, MEM with 0.2% BSA, 1 h.

For the molecule `O=C(N[C@H](Cc1ccc(Cl)cc1)C(=O)N1CCC(Cn2cncn2)(C2CCCCC2)CC1)[C@H]1Cc2ccccc2CN1` [THIQ, N-(3R)-1 4-tetrahydroisoquinolinium-3-ylcarbonyl-(1R)-1-(4-chlorobenzyl)-2-4-cyclohexyl-4-(1H-1,2,4-triazol-1-ylmethyl)piperidin-1-yl-2-oxoethylamine], the Ki in the assay with hMC4R/TM2 hMC2R [1] stood at 6.2 ± 0.2 nM; in the assay with hMC4R/TM4 hMC2R [2], 7.2 ± 2.3 nM; in the assay with hMC4R/TM5 hMC2R [4] it was 6.7 ± 3.4 nM; in the assay on hMC4R/TM6 hMC2R [7], 5.3 ± 0.2 nM; in the assay on hMC4R/TM3 hMC2R [10], 76.2 ± 17.3 nM. In addition, the EC50 stood at 3.1 ± 0.3 nM with hMC4R/TM2 hMC2R [3]; 91 ± 6.2 nM in the assay on hMC4R/TM3 hMC2R [5]; 3.5 ± 0.3 nM with hMC4R/TM4 hMC2R [6]; 3.9 ± 0.4 nM in the assay with hMC4R/TM5 hMC2R [8]; 2.8 ± 0.6 nM with hMC4R/TM6 hMC2R [9].
